Experimental data published in ChEMBL document CHEMBL4387703, “Lead optimization and biological evaluation of fragment-based cN-II inhibitors” (Eur J Med Chem, 2019).

Tests used:
Conditions in all cases: Homo sapiens
[1] = compound: O=C(Nc1ncnc2c1ncn2CP(=O)(O)O)c1cccc(-c2ccccc2)c1; test: Competitive inhibition of recombinant cN-II (unknown origin) using varying level of IMP as substrate assessed as substrate Kcat by HPLC method based Lineweaver-Burk plot analysis
Procedure, shortened: (§1)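 Enzyme, alone or with compound, was mixed with IMP (0.2 to 3 mM) under stirring at 37 °C in imidazole pH 6.5/NaCl/MgCl2 buffer. Samples were taken every 7 s and quenched with 10% perchloric acid. IMP and inosine were quantified by SAX HPLC in 10 mM ammonium phosphate pH 5.5. Data were fitted to competitive, non-competitive, uncompetitive or mixed inhibition equations.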

[2] = compound: O=C(Nc1ncnc2c1ncn2CP(=O)(O)O)c1cccc(-c2ccccc2)c1; test: Competitive inhibition of recombinant cN-II (unknown origin) using varying level of IMP as substrate assessed as substrate Km by HPLC method based Lineweaver-Burk plot analysis; procedure, shortened: as §1
[3] = compound: O=C(Nc1ncnc2c1ncn2CP(=O)(O)O)c1cccc(-c2ccccc2)c1; test: Noncompetitive inhibition of recombinant cN-II (unknown origin) assessed as substrate Kcat using varying level of IMP as substrate by HPLC method based Lineweaver-Burk plot analysis; procedure, shortened: as §1
[4] = compound: O=C(Nc1ncnc2c1ncn2CP(=O)(O)O)c1cccc(-c2ccccc2)c1; test: Noncompetitive inhibition of recombinant cN-II (unknown origin) assessed as substrate Km using varying level of IMP as substrate by HPLC method based Lineweaver-Burk plot analysis; procedure, shortened: as §1
[5] = compound: O=C(Nc1ncnc2c1ncn2CP(=O)(O)O)c1cccc(-c2ccccc2)c1; test: Uncompetitive inhibition of recombinant cN-II (unknown origin) assessed as substrate Kcat using varying level of IMP as substrate by HPLC method based Lineweaver-Burk plot analysis; procedure, shortened: as §1
[6] = compound: O=C(Nc1ncnc2c1ncn2CP(=O)(O)O)c1cccc(-c2ccccc2)c1; test: Uncompetitive inhibition of recombinant cN-II (unknown origin) assessed as substrate Km using varying level of IMP as substrate by HPLC method based Lineweaver-Burk plot analysis; procedure, shortened: as §1
[7] = compound: O=C(Nc1ncnc2c1ncn2CP(=O)(O)O)c1cccc(-c2ccccc2)c1; test: Mixed type inhibition of recombinant cN-II (unknown origin) assessed as substrate Kcat using varying level of IMP as substrate by HPLC method based Lineweaver-Burk plot analysis; procedure, shortened: as §1
[8] = compound: O=C(Nc1ncnc2c1ncn2CP(=O)(O)O)c1cccc(-c2ccccc2)c1; test: Mixed type inhibition of recombinant cN-II (unknown origin) assessed as substrate Km using varying level of IMP as substrate by HPLC method based Lineweaver-Burk plot analysis; procedure, shortened: as §1

B1: 5'-nucleotidase (Homo sapiens), P21589 (protein)
chain: MCPRAARAPATLLLALGAVLWPAAGAWELTILHTNDVHSRLEQTSEDSSKCVNASRCMGGVARLFTKVQQIRRAEPNVLLLDAGDQYQGTIWFTVYKGAEVAHFMNALRYDAMALGNHEFDNGVEGLIEPLLKEAKFPILSANIKAKGPLASQISGLYLPYKVLPVGDEVVGIVGYTSKETPFLSNPGTNLVFEDEITALQPEVDKLKTLNVNKIIALGHSGFEMDKLIAQKVRGVDVVVGGHSNTFLYTGNPPSKEVPAGKYPFIVTSDDGRKVPVVQAYAFGKYLGYLKIEFDERGNVISSHGNPILLNSSIPEDPSIKADINKWRIKLDNYSTQELGKTIVYLDGSSQSCRFRECNMGNLICDAMINNNLRHTDEMFWNHVSMCILNGGGIRSPIDERNNGTITWENLAAVLPFGGTFDLVQLKGSTLKKAFEHSVHRYGQSTGEFLQVGGIHVVYDLSRKPGDRVVKLDVLCTKCRVPSYDPLKMDEVYKVILPNFLANGGDGFQMIKDELLRHDSGDQDINVVSTYISKMKVIYPAVEGRIKFSTGSHCHGSFSLIFLSLWAVIFVLYQ
kcat [1]: 49.9 s⁻¹ | Km [2]: 1070 µM | kcat [3]: 53.1 s⁻¹ | Km [4]: 1260 µM | kcat [5]: 54.1 s⁻¹ | Km [6]: 1360 µM | kcat [7]: 49.9 s⁻¹ | Km [8]: 1070 µM
